Sampled rows, rich in hits. Any-hit rate of the full collection: about 2.1%.
STK33 inh: inhibitors of human STK33 kinase | Q9BYT3 | purified STK33, MBP phosphorylation, ADP-Glo luminescence | inhibition, % at 10 µM | actives 0.073% (n = 320,000) | AID 2661;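 active = inhibition at or above 25%, using the most active replicate where run in duplicate; inactive = inhibition below 25%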
MEKK2 mut-MEK5: signal of MEK5 binding to mutant human MEKK2 PB1 domain; bead flow cytometry, Alexa488-MEK5 binding to MEKK2 mutant; percent response, % at 10 µM; actives 0.35% (n = 290,000); AID 1530; in the data active = percent response above about 24%, passing the limit was not always enough
MEKK3 PB1 HTS: raises or lowers MEK5 binding to the human MEKK3 PB1 domain. Q99759. bead-based flow cytometry, Alexa488-MEK5 binding to MEKK3; actives lie on both sides; 0 = blocked by unlabeled MEK5, 100 = vehicle. binding response (% of control), % at 10 µM. actives 1.4% (n = 290,000). AID 1529;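 active = binding response more than 3 SD above or below the average of its plate-row segment, actives on both sides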;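 also: Alexa488 bead fluorescence after subtracting the streptavidin-only scavenger bead signal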
GSK3 alpha inh: inhibitors of human GSK-3 alpha kinase. ADP-Glo luminescence, 60 min. inhibition, % at 10 µM. actives 0.1% (n = 320,000);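 active = more than half of replicates show inhibition above 20%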;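 also: GST-tagged GSK-3 alpha with peptide substrate and 25 µM ATP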
Target sequence (P49840 whole entry, looked up): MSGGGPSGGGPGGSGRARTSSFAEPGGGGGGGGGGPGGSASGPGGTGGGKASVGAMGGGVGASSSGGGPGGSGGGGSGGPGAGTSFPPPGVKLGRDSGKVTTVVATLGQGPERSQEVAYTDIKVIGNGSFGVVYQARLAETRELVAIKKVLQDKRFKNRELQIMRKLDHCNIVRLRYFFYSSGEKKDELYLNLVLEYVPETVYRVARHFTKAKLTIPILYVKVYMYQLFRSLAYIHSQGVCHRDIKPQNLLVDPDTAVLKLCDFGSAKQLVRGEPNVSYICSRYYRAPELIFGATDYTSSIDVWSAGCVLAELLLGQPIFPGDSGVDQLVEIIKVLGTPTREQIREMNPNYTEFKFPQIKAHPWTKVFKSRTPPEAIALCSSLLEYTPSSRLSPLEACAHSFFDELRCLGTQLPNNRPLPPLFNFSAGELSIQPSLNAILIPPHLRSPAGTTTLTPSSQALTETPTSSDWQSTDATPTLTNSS
MEKK2 WT-MEK5: raises or lowers MEK5 binding to wildtype human MEKK2 PB1 domain; bead flow cytometry, Alexa488-MEK5 binding to MEKK2 WT; actives lie on both sides; actives 1.1% (n = 290,000); binding response (% of control), % at 10 µM; in the data active = binding response below about 67% or above about 130%
GSK3beta inhib: blocks human GSK3beta kinase activity; P49841; GST-GSK3beta kinase, ADP-Glo luminescence, 60 min; stronger effect = lower value; activity score (negative = inhibition), % at 10 µM; actives 0.038% (n = 300,000);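 active = more than half of replicate wells score below -50%, meaning over 50% inhibition versus plate controls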
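Test system: GST-fused GSK3beta enzyme, cell-free | Quantity: 1.6 ng GST-GSK3beta enzyme per well | Reagent: 25 µM ATP with peptide substrate | Schedule: 60 min enzyme reaction, room temperature | Signal: Luminescent ADP-Glo measurement of ADP formed | Read-out basis: Score relative to plate controls | Control set: DMSO and 20 µM GW8510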
MEKK2wt confirm: raises or lowers MEK5 binding to wildtype human MEKK2, retest; shares compounds with MEKK3 PB1 HTS; bead flow cytometry, Alexa488-MEK5 binding to MEKK2 WT; actives lie on both sides; binding response (% of control), % at 10 µM; actives 2.4% (n = 5,900); AID 1892; in the data active = binding response below about 16% or above about 210%; inactive = in between
MEKK2mut confirm: signal of MEK5 binding to mutant human MEKK2, retest | shares compounds with MEKK3 PB1 HTS | bead flow cytometry, Alexa488-MEK5 binding to MEKK2 mutant | percent response, % at 10 µM | actives 2% (n = 5,900) | AID 1893; in the data active = percent response mostly above about 71%, no sharp cut-off; inactive = mostly below about 38%;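 also: higher means compound restores mutant binding toward wildtype level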
MEKK3-MEK5 inh: MEKK3-MEK5 PB1 inhibition, single concentration confirmation; shares compounds with MEKK3 PB1 HTS; bead flow cytometry, Alexa488-MEK5 binding to MEKK3; stronger effect = lower value; binding response (% of control), % at 10 µM; actives 1.8% (n = 5,900);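 active = binding response below 72% of control, or above a set upper limit, though filed actives all read lower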
Numbers stand for hits; i = inactive; nt = no result shown; [ ] = remark or other dose.

SMILES | STK33 inh | MEKK2 mut-MEK5 | MEKK3 PB1 HTS | GSK3 alpha inh | MEKK2 WT-MEK5 | GSK3beta inhib | MEKK2wt confirm | MEKK2mut confirm | MEKK3-MEK5 inh
CCN(CC(=O)NC(C)C)Cc1nc2c(Br)cc(Br)cc2c(=O)[nH]1 | i | i | i | i | i | i | nt | nt | nt
COc1ccc(C(CC(=O)NCc2ccccc2)Sc2n[nH]c(-c3ccccc3)n2)cc1 (stereo not given) | i | i | i | i | i | i | nt | nt | nt
Cc1ccc(C(=O)O/N=C(\N)c2ccc(Br)cc2)cc1C | i | i | 2.0[inhibitor] | i | 1.0[inhibitor] | i | i | i | i
O=C(Nc1ccccc1C(=O)Nc1ccc(Cl)cc1)c1cccnc1 | i | i | i | i | i | i | nt | nt | nt
N#C/C(=C\c1ccccc1[N+](=O)[O-])C(=O)NCc1ccccc1 | i | i | i | i | i | i | nt | nt | nt
O=C(COc1ccccc1Cl)Nc1ccc(S(=O)(=O)Nc2ccccn2)cc1 | i | i | i | i | i | i | nt | nt | nt
CC(C)(C)C(=O)c1sc2nc(-c3cccs3)cc(C(F)(F)F)c2c1N | i | i | i | i | 53.0[inhibitor] | i | i | i | i
O=c1cc(CSc2nnc(COc3cccc4ccccc34)o2)c2ccccc2[nH]1 | i | i | i | i | i | i | nt | nt | nt
CCSC1=N/C(=C\c2ccccc2)C(=O)N1c1ccc(OC)cc1 | i | i | 74[inhibitor] | i | i | i | i | i | i
Cc1ccc(-c2nc(NCCN3CCOCC3)c3ccccc3n2)cc1 | i | i | 72.0[inhibitor] | i | i | i | i | i | i
CC(C)N=c1cc2n(-c3ccc(Cl)cc3)c3ccccc3nc-2cc1Nc1ccc(Cl)cc1 | i | i | 70[inhibitor] | i | i | i | i | i | 53
O=S(=O)([N-]c1nc2ccccc2nc1-[n+]1ccccc1)c1ccc(F)cc1 | i | i | i | i | i | i | nt | nt | nt
COCCNC(=O)C(OC(=O)c1ccco1)c1ccccc1OC (stereo not given) | i | i | 123 | i | i | i | i | i | i
CCOC(=O)CSc1nnc(-c2ccccc2)o1 | i | i | i | i | i | i | nt | nt | nt
CC(C)c1[nH]c(=O)c(C#N)c2c1CSC(C)(C)C2 | i | i | 3.0[inhibitor] | i | 3.0[inhibitor] | nt | i | i | i
CCCCN1C(=O)CCC(C(=O)O)C1c1ccccc1 (stereo not given) | i | i | 0.0[inhibitor] | i | -1.0[inhibitor] | i | i | i | i
Cc1ccc(-c2ccc(SCC(=O)c3ccccc3)nn2)cc1 | i | i | i | i | 63[inhibitor] | i | i | i | i
CCC(=O)Nc1ccc2c(c1)ncn2C | i | i | 75[inhibitor] | i | i | i | i | i | i
O=S(=O)(Nc1ccc2c(c1)OCO2)c1cccs1 | i | i | 132 | i | i | i | i | i | i
CN(Cc1ccc(C#CCCO)cc1)CC1CCCN(CCc2ccc(Cl)cc2)C1 (stereo not given) | i | i | i | i | 154 | i | i | i | i
CNc1nc(Cl)c(SC)c(NC2CCCCC2)n1 | i | i | 148.0 | i | i | i | i | i | i
CSc1ccc(/C=C/C(=O)NC(=O)c2ccccc2O)cc1 | i | i | 128 | i | i | i | i | i | i
COc1ccc(-c2csc3nc(-c4cccnc4)nc(Cl)c23)cc1OC | i | i | 145.0 | i | i | i | i | i | i
COc1ccccc1Oc1ccc(N2CC(C(=O)OCC(=O)c3ccccc3)CC2=O)cc1 (stereo not given) | i | i | 6.0[inhibitor] | i | 9.0[inhibitor] | i | i | i | i
CCCNC(=S)NC1CC2CCCC(C1)N2Cc1ccc(F)cc1 (stereo not given) | i | i | i | i | i | i | nt | nt | nt
SMILES | STK33 inh | MEKK2 mut-MEK5 | MEKK3 PB1 HTS | GSK3 alpha inh | MEKK2 WT-MEK5 | GSK3beta inhib | MEKK2wt confirm | MEKK2mut confirm | MEKK3-MEK5 inh
N#Cc1ccccc1S(=O)(=O)N1CCN(C(=O)Cc2coc3cc(O)ccc23)CC1 | i | nt | nt | i | nt | nt | nt | nt | nt
Cc1cc(O)c(S(=O)(=O)c2ccccc2)c(C)c1NS(=O)(=O)c1ccccc1 | i | i | i | i | i | i | nt | nt | nt
COc1cc(/C=N\Nc2cc(=O)n(C)c(=O)n2C)ccc1O | i | i | i | i | i | i | nt | nt | nt
O=C(NNC(=O)c1ccccc1O)c1ccc(Cl)c(S(=O)(=O)N2CCc3ccccc32)c1 | i | nt | nt | i | nt | i | nt | nt | nt
O=C(N/N=C/c1cccnc1)c1cc(-c2cccs2)nc2ccccc12 | i | i | i | i | i | i | nt | nt | nt
CN(CCOc1ccccc1)S(=O)(=O)c1ccccc1C#N | i | nt | nt | i | nt | nt | nt | nt | nt
CC(=O)Nc1ccc(NC(=O)C(=O)c2cn(CC(=O)N3CCCC3)c3ccccc23)cc1 | i | i | i | i | i | i | nt | nt | nt
COc1ccc(OC)c(NC(=O)CSc2nnnn2-c2ccc3c(c2)OCO3)c1 | i | i | 128.0 | i | i | i | i | i | i
CCn1c(SCc2ccc(OC)cc2)nnc1-c1ccncc1 | i | nt | nt | i | nt | i | nt | nt | nt
Cn1c(=O)[nH]c(=O)c2c1nc(SCC(=O)O)n2Cc1ccccc1 | i | 27 | i | i | i | i | i | i | i
CCN1CCN(c2cc(C)c3cc(NC(=S)NCCCN4CCc5ccccc5C4)ccc3n2)CC1 | i | i | i | i | 177 | i | i | i | i
Cc1cc(NC(=O)CSc2ccc(-c3ccc4c(c3)OCO4)nn2)no1 | i | i | i | i | i | i | nt | nt | nt
CCNC(=S)N(CCc1c(C)[nH]c2ccc(Cl)cc12)Cc1cccnc1 | i | 29 | i | i | i | i | i | i | i
CSCCC(NC(=O)c1ccccc1Cl)C(=O)OCC(=O)N1CCCC1=O (stereo not given) | nt | nt | nt | i | nt | i | nt | nt | nt
COc1cc(C(=O)NCCC(=O)NC2CCC(C)CC2)cc(OC)c1OC (stereo not given) | i | i | i | i | i | i | nt | nt | nt
Cc1ccc(S(=O)(=O)NC2CC(C)(C)NC(C)(C)C2)cc1C | i | i | i | i | i | nt | nt | nt | nt
CCOC(=O)c1c(NC(=O)CN2CCOCC2)sc2c1CC(C)(C)OC2 | i | i | 3.0[inhibitor] | i | 4.0[inhibitor] | i | i | i | i
COc1cc2nc(N(CCCN(C)C)C(=O)c3ccc(S(=O)(=O)N4CCc5ccccc5C4)cc3)sc2cc1OC | i | nt | nt | i | nt | i | nt | nt | nt
O=C(CNC(=O)c1ccccc1)N/N=C/c1ccccc1Cl | i | i | 129 | i | i | i | i | i | i
CCN(CC)C(=O)C1CCC(CNS(=O)(=O)c2cccc3cccnc23)CC1 (stereo not given) | i | i | i | i | i | i | nt | nt | nt
O=C(CC(c1ccco1)S(=O)(=O)c1ccccc1)c1ccccc1 (stereo not given) | i | i | 136.0 | i | i | i | i | i | i
COc1cc(/C=C2\C(=N)N3N=C(S(C)(=O)=O)SC3=NC2=O)ccc1OS(=O)(=O)c1ccc(C)cc1 | i | i | i | i | i | i | nt | nt | nt

Source: PubChem BioAssay
